Measurements of several laboratories.
Protocols differ between the studies behind these lines.
PIK3CG: Phosphatidylinositol 4,5-bisphosphate 3-kinase catalytic subunit gamma isoform (PIK3CG, Homo sapiens, UniProt P48736)
Inositol-tetrakisphosphate 1-kinase: Inositol-tetrakisphosphate 1-kinase (Homo sapiens, UniProt Q13572)
PTGS2: Prostaglandin G/H synthase 2 (PTGS2, Homo sapiens, UniProt P35354)

SMILES | target | assay | setting | IC50 [nM]
CC(C)c1cccc(C(C)C)c1N=C1C(=O)Nc2ccccc21 | PIK3CG | enzyme activity, inhibitor, ADP detection | – | 12.6
CN(C)C(=O)c1cc2cnc(Nc3ccc4c(=O)cc(N5CCNCC5)oc4c3)nc2n1C1CCCC1 | PIK3CG | enzyme activity, inhibitor, radiometric | – | 6930
NC(=O)C1CN(C(=O)CCl)c2ccccc2O1 (stereo not drawn) | Creatine kinase U-type, mitochondrial (CKMT1A, Homo sapiens, UniProt P12532) | enzyme activity, inhibitor, ADP detection | pH 8.5 | 3000
Nc1ncnc2c1cnn2C1CCCCC1 | Inositol-tetrakisphosphate 1-kinase | enzyme activity, inhibitor | – | 3200
Cc1cccc(N=C2C(=O)N(Cc3ccc(Br)cc3)c3ccccc32)c1 | PIK3CG | enzyme activity, inhibitor, ADP detection | – | 9.8
O=C(CCNC(=O)CNC(=O)CC(c1ccccc1)(c1ccccc1)c1ccccc1)NC[C@@H]1CCCN(Cc2cccnc2F)C1 | Muscarinic acetylcholine receptor M3 (CHRM3, Homo sapiens, UniProt P20309) | ligand displacement, radioligand | cell membranes | 3800
COc1ccc(-c2cc(=O)c3ccc(Nc4ncc5cc(C(=O)N(C)C)n(C6CCCC6)c5n4)cc3o2)cc1 | PIK3CG | enzyme activity, inhibitor, radiometric | – | 6030
O=C1C(=Nc2ccccc2I)c2ccccc2N1Cc1ccc([N+](=O)[O-])cc1 | PIK3CG | enzyme activity, inhibitor, ADP detection | – | 1.52
NS(=O)(=O)c1ccc(-n2nc(-c3nnc(CCl)o3)cc2-c2ccccc2)cc1 | PTGS2 | enzyme activity, inhibitor | – | 2640
O=C1C(=Nc2ccc(Cl)cc2Br)c2ccccc2N1Cc1ccc([N+](=O)[O-])cc1 | PIK3CG | enzyme activity, inhibitor, ADP detection | – | 2.89
Nc1ncnc2c1ncn2C1CCCC1 | Inositol-tetrakisphosphate 1-kinase | enzyme activity, inhibitor, ADP detection | – | 78
Cc1ccc(CN2C(=O)C(=Nc3cccc(Cl)c3)c3ccccc32)cc1 | PIK3CG | enzyme activity, inhibitor, ADP detection | – | 1.11
Nc1ncnc2c1ncn2[C@@H]1O[C@H](CO)C[C@H]1O | Inositol-tetrakisphosphate 1-kinase | enzyme activity, inhibitor | – | 3100
O=C1Nc2ccccc2C1=Nc1ccccc1I | PIK3CG | enzyme activity, inhibitor, ADP detection | – | 3.88
CN(C)C(=O)c1cc2cnc(Nc3cncc(-c4cccc5c(=O)cc(N6CCOCC6)oc45)c3)nc2n1C1CCCC1 | PIK3CG | enzyme activity, inhibitor, radiometric | – | 6110
c1ccc(COc2[nH]cnc3ncnc2-3)cc1 | Inositol-tetrakisphosphate 1-kinase | enzyme activity, inhibitor, ADP detection | – | 2900
CC(C)NC(=O)COc1cccc(-c2nc(Nc3ccc4[nH]ncc4c3)c3ccccc3n2)c1 | UDP-glucuronosyltransferase 1A1 (UGT1A1, Homo sapiens, UniProt P22309) | enzyme activity, inhibitor | – | 60.9
CN(C)C(=O)c1cc2cnc(Nc3cc(C(F)(F)F)c(-c4cccc5c(=O)cc(N6CCOCC6)oc45)cn3)nc2n1C1CCCC1 | PIK3CG | enzyme activity, inhibitor, radiometric | – | > 10000
NS(=O)(=O)c1ccc(-n2nc(C(=O)NN3C(=O)c4ccccc4C3=O)cc2-c2ccccc2)cc1 | PTGS2 | enzyme activity, inhibitor | – | 2640
O=C1C(=Nc2ccccc2I)c2ccccc2N1Cc1ccc(Br)cc1 | PIK3CG | enzyme activity, inhibitor, ADP detection | – | 5.8
COc1ccc(-c2oc3cc(Nc4ncc5cc(C(=O)N(C)C)n(C6CCCC6)c5n4)ccc3c(=O)c2F)cc1 | PIK3CG | enzyme activity, inhibitor, radiometric | – | > 10000
NS(=O)(=O)c1ccc(-n2nc(-c3nnc(S)o3)cc2-c2ccccc2)cc1 | PTGS2 | enzyme activity, inhibitor | – | 3730
CN(C)C(=O)c1cc2cnc(Nc3cc(C(=O)O)cc(-c4ccc5c(=O)cc(N6CCOCC6)oc5c4)c3)nc2n1C1CCCC1 | PIK3CG | enzyme activity, inhibitor, radiometric | – | 17300
COc1nc2ccc(Br)cc2cc1[C@@H](c1ccccc1)[C@@](O)(CCN(C)C)c1cccc2ccccc12 | Retinal dehydrogenase 2 (ALDH1A2, Homo sapiens, UniProt O94788) | enzyme activity, inhibitor, fluorescence | 15 min, pH 7.5 | < 10000
